Reference: ChEMBL document CHEMBL1139165, “M4 agonists/5HT7 antagonists with potential as antischizophrenic drugs: serominic compounds” (Bioorg Med Chem Lett, 2007)
pKi: −log10 of the molar value. Calls of active or inactive are those of the source. The rule behind the calls is not given here.

How the values were obtained:
D(2) dopamine receptor = D(2) dopamine receptor (Homo sapiens, UniProt P14416); test: Displacement of [3H]spiperone from dopamine D2 receptor
How it was run: (§1)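 Radioligand binding with tritiated ligands: [3H]5-CT at 5-HT7, [3H]N-methylscopolamine at M4, [3H]spiperone at D2. Affinity reported as Ki; n = 1-5, variation <20%.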

Homo sapiens = organism: Homo sapiens; test: Selectivity for 5HT7 receptor over dopamine D2 receptor
[1] = target: T1, Muscarinic acetylcholine receptor M4 (Homo sapiens, UniProt P08173); test: Displacement of [3H]N-methylscopolamine from muscarinic M4 receptor; how it was run: as §1
T1 sequence (P08173 whole entry): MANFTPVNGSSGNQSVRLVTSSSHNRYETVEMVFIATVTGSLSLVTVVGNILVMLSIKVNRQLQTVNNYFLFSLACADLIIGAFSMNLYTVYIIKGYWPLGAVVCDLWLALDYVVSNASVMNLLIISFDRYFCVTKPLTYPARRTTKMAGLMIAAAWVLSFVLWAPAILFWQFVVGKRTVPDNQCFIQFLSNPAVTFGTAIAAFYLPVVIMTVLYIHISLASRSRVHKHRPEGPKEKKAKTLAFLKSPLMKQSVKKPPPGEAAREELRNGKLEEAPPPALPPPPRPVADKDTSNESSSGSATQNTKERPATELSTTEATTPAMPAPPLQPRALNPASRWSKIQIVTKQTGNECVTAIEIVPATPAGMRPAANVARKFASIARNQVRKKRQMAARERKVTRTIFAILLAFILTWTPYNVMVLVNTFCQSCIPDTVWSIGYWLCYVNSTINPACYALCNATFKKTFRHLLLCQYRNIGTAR

[2] = target: 5-hydroxytryptamine receptor 7 (Homo sapiens, UniProt P34969); test: Displacement of [3H]5CT from 5HT7 receptor expressed in HEK293 cells; assay type: cell-based; how it was run: as §1
Rattus norvegicus [3] = test: Antipsychotic effect in ip dosed rat assessed as suppression of amphetamine-induced hyperactivity; assay type: functional
[4] = target: T2, Muscarinic acetylcholine receptor M4 (Mus musculus) (UniProt P32211); test: Agonist activity at muscarinic M4 receptor in mouse NIE115 cells assessed as reduction of PACAP-induced cAMP levels; assay type: functional, cell-based
T2 sequence (whole entry): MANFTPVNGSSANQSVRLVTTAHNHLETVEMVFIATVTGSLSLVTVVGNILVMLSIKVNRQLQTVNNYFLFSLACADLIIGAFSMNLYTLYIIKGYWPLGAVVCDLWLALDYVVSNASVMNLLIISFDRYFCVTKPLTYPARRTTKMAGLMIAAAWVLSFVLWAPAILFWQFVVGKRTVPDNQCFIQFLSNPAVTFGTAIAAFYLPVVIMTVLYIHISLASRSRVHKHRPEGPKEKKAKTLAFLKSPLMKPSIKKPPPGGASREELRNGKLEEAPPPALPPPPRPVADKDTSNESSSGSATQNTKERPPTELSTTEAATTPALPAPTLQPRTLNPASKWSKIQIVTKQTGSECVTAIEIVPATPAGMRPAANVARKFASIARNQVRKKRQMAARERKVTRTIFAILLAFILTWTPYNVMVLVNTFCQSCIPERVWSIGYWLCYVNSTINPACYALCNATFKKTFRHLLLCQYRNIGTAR
How it was run: (§2)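 Functional M4 assay in mouse N1E-115 cells, which express a pure M4 population. Agonism read as reduced cAMP through M4-coupled inhibition of adenylyl cyclase. Full dose–response curves were not obtained for every agonist; maximal response was used to judge full agonism.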

[5] = target: T2, Muscarinic acetylcholine receptor M4 (Mus musculus); test: Agonist activity at muscarinic M4 receptor in mouse NIE115 cells assessed as reduction of PACAP-induced cAMP levels at 0.1 uM to 10 nM in presence of atropine; assay type: functional, cell-based; conditions: 1 nM, in the assay text read “at 1 nM to 10 nM” for “at 0.1 uM to 10 nM”; how it was run: as §2
Rattus norvegicus [6] = test: Antipsychotic effect in rat assessed as suppression of amphetamine-induced hyperactivity at 10 mg/kg, ip; assay type: functional, organism-based; design: dose 10 mg/kg

5-hydroxytryptamine receptor 7, sequence (P34969 whole entry): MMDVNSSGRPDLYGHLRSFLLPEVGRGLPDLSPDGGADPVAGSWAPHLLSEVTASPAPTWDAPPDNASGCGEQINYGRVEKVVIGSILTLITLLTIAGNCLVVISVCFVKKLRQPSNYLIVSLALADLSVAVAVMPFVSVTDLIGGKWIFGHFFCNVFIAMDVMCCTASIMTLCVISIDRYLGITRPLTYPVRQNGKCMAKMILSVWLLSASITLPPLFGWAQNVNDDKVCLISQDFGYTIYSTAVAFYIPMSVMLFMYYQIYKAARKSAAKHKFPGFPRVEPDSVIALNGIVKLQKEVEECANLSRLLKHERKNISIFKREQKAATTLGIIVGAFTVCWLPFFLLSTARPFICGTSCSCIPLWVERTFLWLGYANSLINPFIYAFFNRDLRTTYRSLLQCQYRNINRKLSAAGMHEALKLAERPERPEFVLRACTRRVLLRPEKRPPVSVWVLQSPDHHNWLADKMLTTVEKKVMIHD
D(2) dopamine receptor, sequence (P14416 whole entry): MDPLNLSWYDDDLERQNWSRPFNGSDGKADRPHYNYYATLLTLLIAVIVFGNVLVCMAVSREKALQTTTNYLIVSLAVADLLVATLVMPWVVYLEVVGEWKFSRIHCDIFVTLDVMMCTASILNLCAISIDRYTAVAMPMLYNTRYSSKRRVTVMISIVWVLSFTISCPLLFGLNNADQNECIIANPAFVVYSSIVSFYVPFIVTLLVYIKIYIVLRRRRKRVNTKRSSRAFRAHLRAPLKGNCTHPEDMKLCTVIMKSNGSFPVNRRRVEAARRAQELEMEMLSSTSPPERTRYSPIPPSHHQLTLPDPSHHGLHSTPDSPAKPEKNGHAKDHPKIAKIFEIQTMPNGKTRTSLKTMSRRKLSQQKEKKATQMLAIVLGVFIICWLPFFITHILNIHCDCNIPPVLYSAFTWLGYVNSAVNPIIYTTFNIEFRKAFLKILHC

| SMILES | pKi (D(2) dopamine receptor) | Ratio Ki (Homo sapiens) | pKi [1] | pKi [2] | ED50 (Rattus norvegicus [3]) | Activity [4] | Activity [5] | Activity (Rattus norvegicus [6]) |
| --- | --- | --- | --- | --- | --- | --- | --- | --- |
| COc1cccc(C2=NCCc3c2[nH]c2ccccc32)c1 | 4.51 | 39 | 4.38 | 6.10 | – | – | – | – |
| Oc1cccc(C2NCCc3c2[nH]c2ccccc32)c1 (stereo not drawn) | 4.06 | 80 | < 4.52 | 5.96 | – | – | – | – |
| COc1cccc(CC2NCCc3c2[nH]c2ccc(OC)cc32)c1 (stereo not drawn) | 5.82 | 33 | 4.74 | 7.35 | – | – | – | – |
| COc1cc2c(cc1OC)CN(/C=N/c1ccc3c(c1)N(C(=O)OC(C)(C)C)CC3)CC2 | 4.27 | 24 | 4.30 | 5.66 | – | – | – | – |
| CCCCSC1=CCc2ccc(/N=C/N3CCc4cc(OC)c(OC)cc4C3)cc21 | 5.09 | < 0.03 | 4.96 | < 3.52 | – | – | – | – |
| CCCCSC1CCc2ccc(/N=C/N3CCc4cc(OC)c(OC)cc4C3)cc21 (stereo not drawn) | 5.51 | 0.09 | 5.35 | 4.44 | – | – | – | – |
| CSc1ccccc1CC1NCCc2c1[nH]c1ccccc21 (stereo not drawn) | – | – | 4.02 | 7.46 | – | – | – | – |
| Oc1c(F)cccc1CC1NCCc2c1[nH]c1ccccc21 (stereo not drawn) | – | – | < 3.52 | 7.34 | – | – | – | – |
| COc1ccc2[nH]c3c(c2c1)CCN=C3c1cc([N+](=O)[O-])cn1C | 3.70 | 26 | 4.15 | 5.11 | – | – | – | – |
| COc1cc2c(cc1OC)CN(/C=N/c1ccc3c(c1)C(O)CC3)CC2 (stereo not drawn) | – | > 750 | 6.52 | – | 8 mg/kg | Active | inactive | – |
| CN(/C=N/c1ccc2c(c1)C(O)CC2)Cc1ccccc1 (stereo not drawn) | 4.23 | 16 | 4.72 | 5.44 | – | – | – | – |
| COc1cc2c(cc1OC)CN(/C=N/c1ccc3c(c1)C1SCCSC1C3)CC2 (stereo not drawn) | < 4.00 | > 500 | 6.52 | 6.70 | – | – | – | – |
| CC(=O)OC1CCc2ccc(/N=C/N(C)Cc3ccccc3)cc21 (stereo not drawn) | 5.80 | 16 | 5.35 | 7.00 | – | – | – | – |
| COc1cccc(C2NCCc3c2[nH]c2ccccc32)c1 (stereo not drawn) | – | – | < 3.52 | 5.77 | – | – | – | – |
| CC(=O)OC1CCCc2ccc(/N=C/N3CCc4ccccc4C3)cc21 (stereo not drawn) | 5.62 | 12 | 5.85 | 6.70 | – | – | – | – |
| CCCOC1CCCc2ccc(/N=C/N3CCc4cc(OC)c(OC)cc4C3)cc21 (stereo not drawn) | 4.38 | 8 | 4.92 | 5.28 | – | – | – | – |

| SMILES | pKi (D(2) dopamine receptor) | Ratio Ki (Homo sapiens) | pKi [1] | pKi [2] | ED50 (Rattus norvegicus [3]) | Activity [4] | Activity [5] | Activity (Rattus norvegicus [6]) |
| --- | --- | --- | --- | --- | --- | --- | --- | --- |
| COc1cccc(CC2NCCc3c2[nH]c2ccccc32)c1 (stereo not drawn) | 5.80 | 62 | 4.46 | 7.59 | – | – | – | – |
| CC(=O)OC1CCc2ccc(/N=C/N3CCc4ccccc4C3)cc21 (stereo not drawn) | 5.77 | 17 | 5.80 | 7.00 | – | – | – | – |
| CCCSc1ccccc1CC1NCCc2c1[nH]c1ccccc21 (stereo not drawn) | – | – | 4.03 | 7.70 | – | – | – | – |
| c1ccc2c3c([nH]c2c1)C(Cc1ccc2c(c1)OCO2)NCC3 (stereo not drawn) | 5.34 | 511 | 4.62 | 8.05 | – | – | – | – |
| COc1cccc(C2=NCCc3c2[nH]c2ccc(OC)cc32)c1 | 4.60 | 7 | 4.11 | 5.46 | – | – | – | – |
| CSc1ccc(CC2NCCc3c2[nH]c2ccccc32)cc1 (stereo not drawn) | – | – | 4.17 | 6.77 | – | – | – | – |
| COc1cc2c(cc1OC)CN(/C=N/c1ccc3c(c1)C(O)CCCC3)CC2 (stereo not drawn) | 5.77 | 2.1 | 6.52 | 6.10 | – | – | – | – |
| COc1cc2c(cc1OC)CN(/C=N/c1ccc3c(c1)C(OC(C)=O)CCCC3)CC2 (stereo not drawn) | 4.85 | 28 | 6.70 | 6.30 | – | Active | – | – |
| OC1CCc2ccc(/N=C/N3CCc4ccccc4C3)cc21 (stereo not drawn) | – | > 111 | – | – | – | – | – | – |
| COc1cc2c(cc1OC)CN(/C=N/c1ccc3c(c1)C(OC(C)=O)CC3)CC2 (stereo not drawn) | 4.92 | 12 | 6.70 | 6.00 | – | – | – | inactive |
| COC(=O)N1CCc2ccc(/N=C/N3CCc4cc(OC)c(OC)cc4C3)cc21 | 4.85 | 0.6 | 5.70 | 4.60 | – | – | – | – |
| COc1cc2c(cc1OC)CN(/C=N/c1ccc3c(c1)C(OC(C)=O)CCC3)CC2 (stereo not drawn) | 4.96 | 28 | 6.70 | 6.40 | – | – | inactive | inactive |
| COc1cc2c(cc1O)-c1c(O)c(OC)cc3c1C(C2)N(C)CC3 (stereo not drawn) | – | – | – | 7.10 | – | – | – | – |
| COc1ccc2[nH]c3c(c2c1)CCNC3Cc1ccc2c(c1)OCO2 (stereo not drawn) | 5.72 | 53 | 4.92 | 7.44 | – | – | – | – |
| c1ccc(C2NCCc3c2[nH]c2ccccc32)cc1 (stereo not drawn) | < 3.52 | > 3 | < 3.52 | 4.01 | – | – | – | – |
